The results in this text go back to publication PMC6944740 (Alzheimer's & Dementia : Translational Research & Clinical …, 2019).

Series [1] relates to SN mice. The class given is in vivo, Kunming mouse. Conditions: 200 μL of 20 μM intracardiac weekly, versus untreated SN mice.
The test system of series [2] is SN mice. Description: TUNEL assay of neuronal necrosis in brain. The class given is in vivo, Kunming mouse. Conditions: intracardiac weekly, versus untreated SN mice. Put shortly: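 Senescent 25-month-old Kunming mice were picked by water maze, TUNEL and blood assays and given 200 μL of 20 μM peptide intracardially each time. Frozen brain sections sat 1 h in Na-HEPES, then 10 mM H2O2 and […]. After PBS wash and 0.1% Triton X-100, TUNEL mix ran 1 h at 37°C in the dark; some sections were DAB-stained. Bright/brown spots were scored necrotic.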

Series [3] in a line: Isothermal titration calorimetry of FeCl3 with 5-YHEDA. Conditions: ITC, 200 μM 5-YHEDA, 1000 μM FeCl3, one-site binding model.
Series [4] can be described thus: 5-YHEDA immunohistochemical staining of brain slices after cardiac injection. The class given is in vivo, mouse. Conditions: mice, intracardiac injection. Put shortly: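 Fixed brain slices were blocked in 0.1% BSA/PBS (w/v) for 1 h, then given anti-peptide mouse serum at 4°C overnight. The serum was raised in normal mice injected weekly with peptide plus incomplete Freund adjuvant (s.c. or i.p.) for 2 months. After washing, slices took HRP goat anti-mouse IgG for 2 h, then DAB development.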

The subject of the next series is SH-sy5y cells. As to the kind of experiment: SH-sy5y cells in iron-rich medium: hydroxyl radical, iron and cell survival. Conditions: 1.5 μM peptide; SEM and flow cytometry. It is filed as cell-based, human.
A short description of series [5]: Solubility of the oligomer. It is filed as physicochemical. Conditions: dissolved in distilled water at 1 mg/mL.

With YHEDAYHEDAYHEDAYHEDAYHEDA [5-YHEDA], the “iron and radical levels in the brain (Fig. 5I)” value in the series on SN mice [1] was “nearly the same as those in the untreated SN mice”. The “neuronal necrosis in the SN brain (TUNEL)” value with SN mice [2] is “did not prevent neuronal damage”. Further, in series [3], the “Gibbs energy lost after FeCl3 titration (ΔG)” value stood at 8973 kcal/mol. In addition, the “entry into brain (anti-5-YHEDA immunohistochemical staining of brain slices)” value in series [4] is listed as “no staining was observed”. The “survival of SH-sy5y cells in iron-rich medium” value with SH-sy5y cells is listed as “many of the SH-sy5y cells cultured in iron-rich medium survived”. The solubility result in series [5] is on record as “soluble”.
